# Activity calls are given as the source filed them. No cut-off for these calls is given here.
# Key:
# [1] = Stability in HEPES buffer at pH 4.4 measured within 24 hrs by HPLC method; format: physicochemical; settings: pH 4.4, 24 h
# Procedure, shortened: (§1)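 Prodrug incubated in HEPES buffer at pH 4.4 or pH 7.4; concentrations of prodrug and released isothiocyanate followed over time (up to 24 h and beyond) to build concentration–time curves.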
# [2] = Stability in mouse plasma assessed as time duration for complete drug degradation by HPLC method; format: ADME, cell-free
# [3] = Half life in mouse plasma by HPLC method; format: ADME, cell-free
# Danio rerio [4] = organism: Danio rerio; assay: Anti-inflammatory activity in EGFP transgenic Zebrafish model of neutrophil inflammation assessed as reduction in number of neutrophil migration at 5 ug/ml incubated for 3 hrs by stereofluorescence microscopy; format: functional, organism-based
# Procedure, shortened: (§2)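 72 h post-fertilization EGFP transgenic zebrafish, 24 larvae split into 4 groups (vehicle control, reference, two test articles); compound added to culture wells for 3 h; migrating neutrophils counted; P vs control by statistical comparison.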
# [5] = Prodrug conversion in mouse plasma assessed as formation of 1-isothiocyanato-4-(methylsulfinyl)butane measured after 24 hrs by HPLC method; format: ADME, cell-free
# [6] = Prodrug conversion in mouse plasma assessed as Tmax for formation of 1-isothiocyanato-4-(methylsulfinyl)butane measured after 24 hrs by HPLC method; format: ADME, cell-free
# Danio rerio [7] = organism: Danio rerio; assay: Potency index, ratio of dexamethasone to test compound anti-inflammatory activity in EGFP transgenic Zebrafish model of neutrophil inflammation assessed as reduction in number of neutrophil migration incubated for 3 hrs by stereofluorescence microscopy; format: functional
# Danio rerio [8] = organism: Danio rerio; assay: Anti-inflammatory activity in EGFP transgenic Zebrafish model of neutrophil inflammation assessed as reduction in number of neutrophil migration at 0.5 ug/ml incubated for 3 hrs by stereofluorescence microscopy; format: functional, organism-based; procedure, shortened: as §2
# Rattus norvegicus [9] = assay: Anti-inflammatory activity in Wistar rat model of Freund's complete adjuvant-induced rheumatoid arthritis model assessed as reduction in paw swelling at 10 mg/kg, po dosed every day from day 16 after initial inflammation and measured after 10 days; format: functional, organism-based
# Procedure, shortened: (§3)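 Wistar rats with Freund's complete adjuvant-induced arthritis, 30 randomized into 5 groups; oral daily dosing from day 16 after initial inflammation, reference 1 mg/kg, test 10, 20, 40 mg/kg; paw swelling degree tracked over days; P < .05 vs model group.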
# Rattus norvegicus [10] = assay: Anti-inflammatory activity in Sprague-Dawley rat model of carrageenan-induced paw edema assessed as reduction in hind paw volume at 10 to 50 mg/kg, po dosed for 2 times at 6 hrs after carrageenan injection measured after 8 to 10 hrs; format: functional, organism-based; settings: in the assay text read “at 2 and 6 hrs” for “at 6 hrs”
# Procedure, shortened: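 Sprague-Dawley rats, 30 randomized into 5 groups (6 per group); oral dosing twice, at 2 h and 6 h after finishing carrageenan injection into paw; reference 5 mg/kg, test 10, 20, 50 mg/kg; swelling followed over time (to 10 h); significance vs model group.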
# Mus musculus [11] = assay: Toxicity in Kunming white mouse assessed as effect on body weight at 200 mg/kg, po dosed everyday for 5 weeks measured from day 30 onwards; format: organism-based; settings: in vivo, 840 h
# Procedure, shortened: (§4)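 Mice were dosed orally once daily at 200 mg/kg for 5 weeks alongside an untreated control group. Survival and body weight were recorded over the dosing period and compared with controls.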
# Rattus norvegicus [12] = assay: Toxicity in Wistar rat model of Freund's complete adjuvant-induced rheumatoid arthritis model assessed as increase in body weight at 10 mg/kg, po dosed every day from day 16 after initial inflammation (reference value: 84.6 g); format: organism-based; settings: in vivo
# Rattus norvegicus [13] = assay: Toxicity in Wistar rat model of Freund's complete adjuvant-induced rheumatoid arthritis model assessed as increase in body weight at 40 mg/kg, po dosed every day from day 16 after initial inflammation (reference value: 84.6 g); format: organism-based; settings: in vivo
# Rattus norvegicus [14] = assay: Anti-inflammatory activity in Wistar rat model of Freund's complete adjuvant-induced rheumatoid arthritis model assessed as reduction in paw swelling at 10 to 20 mg/kg, po dosed every day from day 16 after initial inflammation and measured after 10 days; format: functional, organism-based; procedure, shortened: as §3
# Mus musculus [15] = assay: Toxicity in Kunming white mouse assessed as survival at 200 mg/kg, po dosed everyday for 5 weeks; format: organism-based; settings: in vivo, 840 h; procedure, shortened: as §4
# [16] = Prodrug conversion in mouse plasma assessed as Tmax for formation of 5-(4-isothiocyanatobutylthio)-1-phenyl-1H-tetrazole measured after 24 hrs by HPLC method; format: ADME, cell-free
# Rattus norvegicus [17] = assay: Anti-inflammatory activity in Wistar rat model of Freund's complete adjuvant-induced rheumatoid arthritis model assessed as reduction in paw swelling at 10 to 40 mg/kg, po dosed every day from day 16 after initial inflammation; format: functional, organism-based; procedure, shortened: as §3
# [18] = Prodrug conversion in mouse plasma assessed as formation of 5-(4-isothiocyanatobutylthio)-1-phenyl-1H-tetrazole measured after 24 hrs by HPLC method; format: ADME, cell-free
# Rattus norvegicus [19] = assay: Toxicity in Wistar rat model of Freund's complete adjuvant-induced rheumatoid arthritis model assessed as increase in body weight at 20 mg/kg, po dosed every day from day 16 after initial inflammation (reference value: 84.6 g); format: organism-based; settings: in vivo
# Danio rerio [20] = organism: Danio rerio; assay: Anti-inflammatory activity in EGFP transgenic Zebrafish model of neutrophil inflammation assessed as reduction in number of neutrophil migration at 30 ug/ml incubated for 3 hrs by stereofluorescence microscopy; format: functional, organism-based; procedure, shortened: as §2
# [21] = Drug level in HEPES buffer at pH 7.4 treated with 2-(2-(2-(dimethylamino)ethoxy)ethoxy)ethyl 4-(1-phenyl-1H-tetrazol-5-ylthio)butylcarbamodithioate assessed as active compound formation measured at 2 hrs by HPLC method; format: physicochemical; settings: pH 7.4, 2 h; procedure, shortened: as §1
# [22] = Drug level in mouse plasma treated with 2-(2-(2-(dimethylamino)ethoxy)ethoxy)ethyl 4-(1-phenyl-1H-tetrazol-5-ylthio)butylcarbamodithioate assessed as active compound formation measured after 24 hrs by HPLC method; format: ADME, cell-free
# [23] = Drug level in HEPES buffer at pH 7.4 treated with 2-(2-(2-(dimethylamino)ethoxy)ethoxy)ethyl 4-(1-phenyl-1H-tetrazol-5-ylthio)butylcarbamodithioate assessed as active compound formation measured during 2 to 30 hrs by HPLC method; format: physicochemical; procedure, shortened: as §1
# clinical = settings: human, in vivo
# in vivo = settings: rat
# Rattus norvegicus [24] = assay: Anti-inflammatory activity in Wistar rat model of Freund's complete adjuvant-induced rheumatoid arthritis model assessed as reduction in paw swelling at 1 mg/kg, po dosed every day from day 16 after initial inflammation; format: functional, organism-based; procedure, shortened: as §3
# Rattus norvegicus [25] = assay: Anti-inflammatory activity in Wistar rat model of Freund's complete adjuvant-induced rheumatoid arthritis model assessed as reduction in paw swelling at 1 mg/kg, po dosed every day from day 16 after initial inflammation and measured after 10 days; format: functional, organism-based; procedure, shortened: as §3
compound,measurement,setting,value
CN(C)CCOCCOCCSC(=S)NCCCC[S+](C)[O-] (stereo not given),Stability,[1],Stable
same,Time,[2],24 h
same,half-life,[3],6 h
same,Activity,Danio rerio [4],Active
same,Drug metabolism,[5],Metabolite_Detected
same,Tmax,[6],2 h
CN(C)CCOCCOCCSC(=S)NCCCCSc1nnnn1-c1ccccc1,Ratio,Danio rerio [7],300
same,Activity,Danio rerio [8],Active
same,Stability,[1],Stable
same,Activity,Rattus norvegicus [9],Active
same,Activity,Rattus norvegicus [10],Active
same,Activity,Mus musculus [11],Non-Toxic
same,Activity,Rattus norvegicus [12],80.8 g
same,Time,[2],10 h
same,half-life,[3],6 h
same,Activity,Rattus norvegicus [13],58.2 g
same,Activity,Rattus norvegicus [14],Active
same,Activity,Mus musculus [15],Non-Toxic
same,Tmax,[16],2 h
same,Activity,Rattus norvegicus [17],Active
same,Drug metabolism,[18],Metabolite_Detected
same,Activity,Rattus norvegicus [19],70.8 g
C[C@@H]1C[C@H]2[C@@H]3CCC4=CC(=O)C=C[C@]4(C)[C@@]3(F)[C@@H](O)C[C@]2(C)[C@@]1(O)C(=O)CO,Activity,Danio rerio [20],Active
S=C=NCCCCSc1nnnn1-c1ccccc1,Drug uptake,[21],Active
same,Drug uptake,[22],Active
same,Drug uptake,[23],Active
C[S+]([O-])CCCCN=C=S (stereo not given) [SULFORAPHANE],half-life,clinical,1.77 h
same,half-life,in vivo,2.2 h
CN(Cc1cnc2nc(N)nc(N)c2n1)c1ccc(C(=O)N[C@@H](CCC(=O)O)C(=O)O)cc1,Activity,Rattus norvegicus [24],Active
same,Activity,Rattus norvegicus [25],Active
